CHRM4 PAM – potentiates acetylcholine response at human M4 receptor | P08173 | activation, % at 3 µM | CHO-K1 hM4/Gqi5, Fluo-8 calcium fluorescence, ACh EC20; 0% = ACh EC20, 100% = maximal ACh | 360,000 tested, 0.4% active;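 active = activation above its plate's cutoff, the mean activation of sample wells plus 3 SD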
CHRM5 agonist – CHRM5 agonism in calcium assay. CHO-K1 hM5 cells, Fluo-8 calcium fluorescence; 0% DMSO wells, 100% maximal acetylcholine response. activation, % at 3 µM. 360,000 tested, 0.19% active. AID 624037;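 active = activation above the run's mean over test compounds plus 3 SD, cut at about 23% in these data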;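 also: signal is peak over basal fluorescence ratio across the kinetic read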
Target sequence (P08912 whole entry, looked up): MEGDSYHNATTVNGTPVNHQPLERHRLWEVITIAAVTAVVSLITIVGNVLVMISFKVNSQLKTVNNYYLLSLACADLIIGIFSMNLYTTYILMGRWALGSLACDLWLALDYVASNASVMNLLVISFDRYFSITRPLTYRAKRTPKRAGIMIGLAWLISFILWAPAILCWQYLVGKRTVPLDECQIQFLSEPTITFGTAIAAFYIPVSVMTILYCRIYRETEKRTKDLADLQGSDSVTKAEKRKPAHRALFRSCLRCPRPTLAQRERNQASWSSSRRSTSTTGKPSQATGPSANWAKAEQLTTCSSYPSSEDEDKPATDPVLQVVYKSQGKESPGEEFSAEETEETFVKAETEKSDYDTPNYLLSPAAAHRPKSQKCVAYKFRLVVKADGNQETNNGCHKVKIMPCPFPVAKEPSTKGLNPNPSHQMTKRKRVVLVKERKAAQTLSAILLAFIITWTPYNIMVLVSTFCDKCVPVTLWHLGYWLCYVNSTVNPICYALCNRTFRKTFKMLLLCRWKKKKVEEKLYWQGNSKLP
CHRM4 antagonist – antagonists of human muscarinic M4 receptor (CHRM4). CHO-hM4 cells, ACh EC80, Fluo-8 calcium fluorescence. 360,000 tested, 0.73% active. P08173. inhibition, % at 3 µM;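 active = inhibition above its plate's cutoff, the mean inhibition of sample wells plus 3 SD, cut at about 27% in these data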;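 also: 0% = acetylcholine EC80 with DMSO and 100% = DMSO without agonist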
M5 PAM – CHRM5 positive allosteric modulation; AID 624038; activation, % at 3 µM; CHO-K1 hM5, Fluo-8 calcium, ACh EC20 PAM; 0% = ACh EC20, 100% = ACh EC100; 360,000 tested, 0.3% active;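 active = activation above the run cutoff, the mean activation of all test compounds plus 3 SD, cut at about 18% in these data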
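Measured by: Fluo-8 calcium fluorescence; material: human M5 receptor in CHO-K1 cells; schedule: Post-acetylcholine fluorescence recording 140 s; benchmarks: low control EC20 acetylcholine (0%), high control EC100 acetylcholine (100%); read-out: Max/basal fluorescence ratio as % of EC20–EC100 ACh window; compound: single dose, 3 µM nominal final test concentration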
CHRM4 agonist – agonists of human muscarinic M4 receptor (CHRM4) | P08173 | CHO-K1 hM4/Gqi5, Fluo-8 calcium fluorescence; vehicle 0%, full acetylcholine response 100% | activation, % at 3 µM | 360,000 tested, 0.14% active | AID 624127;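 active = activation above the run mean over all test wells plus 3 SD, cut at about 32% in these data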;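 also: peak over basal fluorescence ratio per well then scaled between controls; 0% = DMSO wells and 100% = acetylcholine at EC100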
M5 antag – antagonists of human muscarinic M5 receptor (CHRM5); inhibition, % at 3 µM; P08912; 360,000 tested, 0.59% active; CHO-hM5 cells, Fluo-8 calcium fluorescence, ACh EC80;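 active = inhibition above a per-plate cutoff, the mean of that plate's test compounds plus 3 SD, cut at about 27% in these data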;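 also: 0% = acetylcholine EC80 with DMSO and 100% = DMSO without agonist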
Starred values were filed as active, the others as inactive. Sampled rows, rich in hits. Any-hit rate of the full collection: about 1.9%.

SMILES | CHRM4 PAM | CHRM5 agonist | CHRM4 antagonist | M5 PAM | CHRM4 agonist | M5 antag
CCCCNC(=O)C1(C)CCN1C(=O)c1ccc2c(c1)CCO2 (stereo not drawn) | 2 | 2 | -11 | 1 | 0 | 10
COc1cc(-c2nc3ccccn3c2NCc2ccccc2)ccc1SC1CCCCC1 | -6 | -3 | 27* | -18 | 6 | 15
COc1ccc(CNC(=O)c2sc(=O)n(Cc3ccccc3C)c2C)cc1 | 4 | 41* | -22 | -11 | 24 | -3
CC(NC(=O)C1CCN(CCOc2ccc(Cl)cc2)CC1)c1cccc2ccccc12 (stereo not drawn) | -6 | 8 | 4 | -5 | 18 | 7
CC(C)COC(=O)N1CCN(S(=O)(=O)c2ccc3c(c2)CCC3)CC1 | 8 | 0 | -7 | -6 | 2 | 10
CCOC(=O)C(C(=O)Nc1ccccc1)C1CCCCC1 (stereo not drawn) | -7 | -7 | 3 | -17 | 3 | 21
CCCc1c(-c2cccc(Br)c2)ncn1Cc1ccccc1OC | 6 | -3 | -9 | -7 | 0 | 3
CCC1=NN(C(=O)c2ccc(Br)cc2)C(O)(c2ccc(C)cc2)C1 (stereo not drawn) | 22* | -2 | -16 | -4 | 0 | -5
CCOc1ccc2cc(S(=O)(=O)N3CCN(C)CC3)ccc2c1 | 15* | -6 | -2 | 2 | 4 | 2
CCN(CC)CCNC(C(=O)Nc1cccc(C(C)=O)c1)c1ccccc1 (stereo not drawn) | -19 | -10 | 54* | -21 | 1 | 19
CSc1nc(SC(C)C(=O)O)c2c3c(sc2n1)COC(C)(C)C3 (stereo not drawn) | 8 | -2 | -5 | 7 | 0 | 2
NC(=O)c1ccc(NS(=O)(=O)c2ccc(Br)s2)cc1 | 13 | 2 | -7 | 5 | 1 | 0
O=C(NCc1cccs1)c1ccc2sc([C@@H]3O[C@H](CO)[C@H](O)[C@H](O)[C@H]3O)nc2c1 | 16* | 1 | -14 | 7 | 1 | -7
CCOc1ccc2nc(SCC(=O)Nc3ccc4[nH]c(=O)[nH]c4c3)[nH]c2c1 | 21 | 2 | -5 | 1 | 0 | 8
CC(C)CC1NC(=O)N(CC(=O)Nc2cc(F)ccc2F)C1=O (stereo not drawn) | 5 | 4 | -9 | 1 | 1 | 4
Cc1oc2c(CN3CCOCC3)c(O)ccc2c(=O)c1-c1ccc(Br)cc1 | -20 | -4 | 38* | -2 | 0 | -1
Fc1cccc(NC(=S)NC2CCCCCCC2)c1 | -6 | 4 | -7 | -17 | 14 | 27*
Cc1ccc(S(=O)(=O)c2nnn3c2nc(NCCCN2CCCC2=O)c2ccccc23)cc1C | 1 | -7 | -2 | -4 | 5 | 15
CN1C(CC(=O)Nc2ccc(Cl)cc2Cl)c2ccccc2CC1(C)C (stereo not drawn) | -14 | -9 | 29* | -9 | -1 | 12
N[C@@]12CCc3nonc3[C@]1(O)CC(c1ccccc1)=[N+]2[O-] | 26* | 1 | 1 | 10 | 1 | 0
C[C@]12c3[nH]c4cc(-c5ccco5)ccc4c3CCN1C(=O)[C@@H](CC(=O)NCCCn1ccnc1)C[C@@H]2C(=O)N1CCOCC1 | 2 | 0 | 5 | 7 | 0 | -3
CCOC(=O)c1ccc2ncc(C(=O)OCC)c(NCCCN3CCOCC3)c2c1 | 5 | -2 | 3 | 5 | 1 | -3
CC(C)OCCCNC(=S)NNC(=O)c1ccc(Cl)c(Cl)c1 | -1 | 1 | 6 | 6 | 2 | -3
O=C(NNC(=O)c1cc(-c2cccnc2)nc2ccccc12)Nc1ccc(Cl)cc1 | -25 | 6 | 30* | -34 | 22 | 38*
CCOC(=O)c1cnc2ccccc2c1NCCO | 5 | -12 | 0 | -10 | 0 | 0
SMILES | CHRM4 PAM | CHRM5 agonist | CHRM4 antagonist | M5 PAM | CHRM4 agonist | M5 antag
OC(C#CCCN1CCCCC1)(c1ccccc1)c1ccccc1 | -17 | -20 | 95* | -32 | 1 | 100*
O=C(NCCN1CCOCC1)c1cccc(S(=O)(=O)N(Cc2ccccc2)c2ccccc2)c1 | 6 | -2 | -3 | -1 | 2 | 6
CCCCNC(=O)NS(=O)(=O)c1ccc(C)cc1 | -1 | 15 | -5 | -7 | 1 | 1
O=C(O)c1ccc(O)cc1O | 8 | 3 | 8 | -1 | 2 | 4
O=C(Nc1ccc2nc(-c3cccs3)[nH]c2c1)c1cccs1 | 1 | 0 | -1 | -10 | 8 | -5
CC1CN(C(=O)CCC(=O)N2CCN(c3cccc(C(F)(F)F)c3)CC2)c2ccccc2O1 (stereo not drawn) | -17 | 0 | -13 | -3 | 13 | 5
CN(C)CC/C=C1\c2cc(Cl)ccc2Sc2cc(F)c(F)cc21 | -56 | -20 | 98* | -36 | 6 | 99*
CC1CC2(C)Oc3ccccc3CC2C(C)C1CNCCCN(C)C (stereo not drawn) | -7 | -10 | -3 | -7 | 2 | 7
Cn1c(=O)[nH]c(=O)c2c1nc(SCC(=O)O)n2CCOc1ccccc1 | -15 | -6 | 54* | -8 | -1 | 5
O=C(COc1ccc(Cl)cc1Br)Nc1nnc(C2CC2)s1 | 1 | 0 | 6 | 0 | 1 | 17
COc1ccc(OC)c(C2C(C(=O)c3ccc(C)o3)=C(O)C(=O)N2CCCN2CCOCC2)c1 (stereo not drawn) | 1 | -3 | -13 | 23* | 1 | -9
CNC(=O)c1cc(C(=O)c2ccc(C(F)(F)F)cc2F)c[nH]1 | 5 | 0 | 5 | -4 | 2 | 9
Cc1ccc(S(=O)(=O)Nc2nc3ccccc3nc2NCC2CCCO2)cc1C (stereo not drawn) | 22 | -6 | 6 | 7 | 1 | 6
COc1cc(C=O)ccc1OCC(=O)N1CCCC1 | 5 | -1 | -1 | 20* | 2 | -18
CSc1cc(C)nc(N(C)C(C)=O)n1 | 19* | 1 | -12 | -5 | 0 | 7
Cc1[nH]n(-c2ccccc2)c(=O)c1C(=O)c1ccccc1 | 10 | 5 | -7 | 21* | 1 | -17
COc1ccccc1N(CC(=O)NC1CCCC1)C(=O)CNC(=O)c1cccs1 | -8 | 1 | -6 | -4 | 2 | 6
CCOC(=O)c1sc(NNC(=O)c2ccc(F)cc2)nc1C | 13 | 14 | -3 | 25* | 3 | 8
COCC1CCCN(Cc2nc(C(c3ccccc3)c3ccccc3)no2)C1 (stereo not drawn) | -4 | -9 | -11 | 1 | -1 | 1
COC(=O)Cc1ccc(OC2(C)CCN(Cc3ccccc3OC(F)F)C2)cc1 (stereo not drawn) | -11 | -4 | 55* | -10 | 0 | 4
